High-throughput results deposited in PubChem by Johns Hopkins Ion Channel Center.
MrgX1 PAM: allosterically activates human MrgX1 receptor signaling; Q96LB2; MrgX1-HEK293, Fluo-4 calcium flux, FDSS; stronger effect = higher value; B-score at 10 µM; 0.63% of 310,000 active; AID 588675;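 active = plate-corrected calcium response at least 3 library SD above typical, normal starting fluorescence, not activating the receptor alone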;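 note: compound read alongside a low EC10 to EC30 dose of BAM8-22 agonist; peak minus trough fluorescence over baseline measured at the second addition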
Target sequence (Q96LB2 whole entry, looked up): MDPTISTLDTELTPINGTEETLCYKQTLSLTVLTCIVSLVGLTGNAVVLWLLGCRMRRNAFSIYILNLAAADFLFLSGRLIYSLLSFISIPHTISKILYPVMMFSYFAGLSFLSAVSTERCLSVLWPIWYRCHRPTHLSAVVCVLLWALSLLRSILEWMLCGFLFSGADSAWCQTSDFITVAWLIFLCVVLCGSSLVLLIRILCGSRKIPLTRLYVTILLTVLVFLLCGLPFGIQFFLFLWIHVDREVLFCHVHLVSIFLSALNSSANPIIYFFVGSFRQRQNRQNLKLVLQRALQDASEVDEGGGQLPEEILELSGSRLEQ
MrgX1 antag: blocks BAM8-22 activation of human MrgX1 receptor; B-score at 10 µM; MRGX1-HEK293 calcium flux, Fluo-4, BAM8-22 antagonism; stronger effect = lower value; 1.3% of 310,000 active; Q96LB2; AID 588676;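 active = calcium-response B-score plate-corrected more than 3 library SD below zero, starting fluorescence within 5 deviations, no agonist response on first addition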;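 note: peak minus trough fluorescence over baseline after final BAM8-22 challenge near maximal dose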
MrgX1 agonist: human MrgX1 receptor agonism, primary screen. Q96LB2. B-score at 10 µM. MrgX1-HEK293 cells, Fluo-4 calcium fluorescence, agonist mode; stronger effect = higher value. 0.44% of 310,000 active;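 active = calcium response B-score plate-corrected fluorescence ratio at least 3 library SD, with starting fluorescence B-score inside 5 SD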
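Test system: HEK293 cells stably expressing human MrgX1 receptor; Input: fifteen thousand cells per well; Dosing: compound delivered in addition one of three; Schedule: overnight seeding, then 1 h dark dye loading; Technique: Fluo-4 NW calcium fluorescence; Measure: B-scored fluorescence response ratio; Controls: positive and negative controls per plate.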
RGS4 act: RGS4 potentiation or activation | B-score at 10 µM | AID 463111 | HEK293 M3R/inducible RGS4, carbachol calcium flux Fluo4; stronger effect = lower value | 0.92% of 310,000 active;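 active = B-score of the integrated calcium signal more than 4 SD below the library mean, with starting fluorescence not abnormally high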;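 note: negative B-score means reduced calcium response which marks RGS4 activation or potentiation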
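Reagent: ECmax carbachol challenge; Test system: M3R-expressing HEK293 line, RGS4 induced by doxycycline; Schedule: overnight RGS4 induction, 30 min dye load 37 °C, 20 min compound RT; Detection: calcium dye Fluo4 fluorescence; Read-out: Agonist-evoked peak-minus-minimum fluorescence over baseline, integrated ratio, B score.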
RGS4 inh: human RGS4 inhibition. 0.45% of 310,000 active. P49798. B-score at 10 µM. HEK293 M3R/RGS4 inducible, Fluo-4 calcium flux; stronger effect = higher value; triggered by carbachol at its EC20;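 active = B-score, a plate-corrected calcium signal, over three deviations above library mean, with baseline fluorescence within five deviations of library mean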;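 note: RGS4 expression induced by doxycycline in cells with stable M3 receptor; B-score is computed from the integrated fluorescence ratio over baseline after carbachol; higher B-score means a larger calcium signal and so more RGS4 inhibition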
Target sequence (P49798 whole entry, looked up): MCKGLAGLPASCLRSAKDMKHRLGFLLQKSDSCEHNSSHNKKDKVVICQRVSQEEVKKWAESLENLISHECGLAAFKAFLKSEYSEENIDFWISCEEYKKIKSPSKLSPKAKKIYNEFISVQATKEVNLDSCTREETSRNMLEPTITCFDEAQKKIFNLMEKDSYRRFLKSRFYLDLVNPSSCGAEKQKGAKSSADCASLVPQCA
* = called active by the depositor; i = inactive; x = no result given. Rows were chosen to be rich in hits. Some 3.5% of all compounds tested hit in one or more screens of this group.

SMILES	MrgX1 PAM	MrgX1 antag	MrgX1 agonist	RGS4 act	RGS4 inh
c1csc(-c2nnc3ccccn23)c1	i	i	i	i	i
COc1ccc([N+](=O)[O-])cc1NC(=O)C1CCCN1S(=O)(=O)c1cccs1 (configuration not stated)	i	i	i	i	i
CCOc1ccc(C(=O)C(CCC(CN(C)C)C(=O)c2ccc(OCC)cc2)CN(C)C)cc1 (configuration not stated)	x	x	x	-8*	i
COCCn1c(-c2ccc(-c3ccc([N+](=O)[O-])cc3Br)o2)nc2c1c(=O)[nH]c(=O)n2CC(C)C	i	-6.2*	i	i	i
CCN(CC)C(=O)COC(=O)C1=NN(c2cc(C)ccc2C)C(=O)CC1	i	-5.5*	i	i	i
CN(C1CCCCC1)S(=O)(=O)c1ccc2[nH]c(=O)oc2c1	i	i	i	i	i
COc1ccc2c(c1)C(c1ccc(C)o1)=NNC(c1ccccc1)=N2	i	-8.4*	i	i	i
CCOc1ccc2[nH]c3c(=O)n(CCc4ccc(OC)cc4)cnc3c2c1	i	i	i	i	i
COc1ccc(-n2c3c(cc(C#N)c2=O)C(=O)CCC3)cc1	11*	i	i	i	i
CC(C)(C)c1cc(NCc2ccccn2)n2ncc(-c3ccccc3)c2n1	i	i	i	i	i
COc1ccccc1C(=O)Nc1nnc(-c2ccccc2)s1	i	i	i	i	i
Cc1cccc(C)c1C(OCCN(C)C)C1CCCCC1 (configuration not stated)	i	i	i	-7.4*	i
COC(=O)C(C(=O)OC)C(C[N+](=O)[O-])c1ccc(OC)c(OC)c1 (configuration not stated)	i	i	i	i	i
Cn1c(=O)cc(OCC(=O)NCCCN2CCN(Cc3ccccc3)CC2)c2ccccc21	i	-4.5*	i	i	i
COc1cc([N+](=O)[O-])cc(/C=N/NC(=O)c2cc(C)nc3ccccc23)c1O	i	i	i	i	i
CC(=O)/C(N=Nc1cccc(C(F)(F)F)c1)=C(\C)O	i	i	i	i	i
O=C(C1CCN(S(=O)(=O)c2ccccc2)CC1)N1CCCCCC1	i	i	i	i	i
Cc1cc2oc(=O)cc(CN3CCOCC3)c2cc1C(C)C	i	i	i	i	i
CCCCN(C(=O)CCC(=O)Nc1cc(C)on1)C(C(=O)NC1CCCC1)c1cccc(OC)c1 (configuration not stated)	i	i	i	i	i
O=C(N/N=C/c1ccc(OC(=O)c2ccccc2Cl)cc1)c1cc(O)cc(O)c1	i	i	i	-7.6*	i
Cc1ccc(S(=O)(=O)N2CCN(C(=O)C3=COCCO3)CC2)cc1C	i	i	i	i	i
S=C(NCCc1ccccn1)Nc1ccc(Cl)c(Cl)c1	i	i	i	i	i
CNC(=O)c1cccc(NC(=O)c2ccccc2OCc2ccccc2)c1	i	i	i	i	i
CCOc1ccccc1N1CCN(C(=O)c2cc(-c3cc(OC)ccc3OC)nc3ccccc23)CC1	i	i	i	-7.4*	i
OC(c1ccccc1)(C1CCCCC1)C(CN1CCOCC1)c1ccccc1 (configuration not stated)	i	-8.2*	i	i	i
SMILES	MrgX1 PAM	MrgX1 antag	MrgX1 agonist	RGS4 act	RGS4 inh
COc1ccc(OC)c(/C=C2\Oc3cc(OCC(=O)N4CCC[C@H]4C(=O)O)ccc3C2=O)c1	i	i	31*	i	i
CN(C)c1ccc(C(C(=O)NC2CCCC2)N(Cc2cccnc2)C(=O)c2snc(C(N)=O)c2N)cc1 (configuration not stated)	i	-6.4*	i	i	i
N=C1/C(=C/c2ccc(-c3cccc(C(=O)O)c3)o2)C(=O)N=C2SC=C(c3ccccc3)N12	i	-7.6*	i	-8.4*	i
FC(F)(F)c1cccc(NC(=S)Nc2ccc(Cl)c(Cl)c2)c1	i	-8.4*	i	i	i
N=c1oc2c3c4c(cc2cc1C(=O)Nc1ccccc1)CCCN4CCC3	i	i	i	-9.3*	i
Nc1nonc1-n1nnc(C(=O)N/N=C/c2ccc(O)cc2)c1CN1CCCCCC1	i	-8.6*	i	i	i
CSc1ccc(CN2CCC(CO)(CCOc3ccccc3)CC2)cc1	i	i	i	-7*	i
Cc1c(Cl)c([N+](=O)[O-])nn1Cc1ccc(C(=O)Nc2ccc(Cl)cn2)o1	i	-6.9*	i	i	i
CC(OCCN1CCCC1)(c1ccc(F)cc1)c1ccc(F)cc1	i	i	i	-7.5*	i
COC(=O)[C@H](CCSC)NC(=O)[C@@H](Cc1cnc[nH]1)NC(=O)OCc1ccccc1	i	i	i	i	i
COc1cc(/C=C2/SC(=O)NC2=O)ccc1OC(=O)c1ccco1	i	i	i	i	i
CC1=NN(c2ccc([N+](=O)[O-])cc2)C(c2ccccc2)C1 (configuration not stated)	i	i	i	i	i
O=C(c1ccccc1[N+](=O)[O-])N1N=C(c2ccccc2)CC1(O)C(F)(F)F (configuration not stated)	i	i	i	-9.3*	i
COc1ccc(CCC(=O)N(C)CC(=O)Nc2ccc(N3CCOCC3)cc2)cc1	11*	i	i	i	i
COc1ccccc1OCC(=O)N(Cc1nnc(-c2ccccc2Cl)o1)C1CC1	i	i	i	i	i
O=C1CC[C@@H](OCc2ccccc2)CCN1CC[C@H](Sc1ccccc1)c1ccccc1	i	i	i	i	i
COc1cccc(CNC(=O)Cc2ccc(S(=O)(=O)N3CCOCC3)s2)c1	i	i	i	i	i
COc1cc(/C=C2\C(=N)N3N=C(S(=O)(=O)CC(C)C)SC3=NC2=O)ccc1OC(=O)c1ccco1	i	i	i	i	i
CCCc1nnc(SCC(=O)NC2CC2)n1CC	i	i	i	i	i
O=C(N/N=C/c1ccc(OC(F)F)cc1)c1ccc(Br)cc1	i	-5.3*	i	i	i
CCOC(=O)c1c(NC(=S)N2CCOCC2)sc(C)c1C	i	i	i	i	i
O=C1c2ccccc2-c2cccc(NS(=O)(=O)c3ccc(C(F)(F)F)cc3)c21	i	i	i	-7*	i
CCN(c1ccccc1)S(=O)(=O)c1cccc(C(=O)NCc2ccccn2)c1	i	i	i	i	i
O=c1c2ccccc2nnn1CSc1nnc(-c2cccc(S(=O)(=O)N3CCCCC3)c2)o1	i	i	i	-7.9*	i
